Calls of active or inactive are those of the source. No cut-off for these calls is given here.
Key:
[1] = Inhibition of human 20S proteasome by fluorescence spectroscopy
Procedure, shortened: (§1)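 20S proteasome (1.3 µg) activated in 25 mM Hepes pH 7.5, 0.5 mM EDTA, 0.033% SDS for 10 min at room temperature. Added to compound in DMSO with 75 µM Suc-LLVY-AMC. AMC release followed 20 min at 30 °C (ex 360, em 465 nm) as RFU/min. IC50 from eight concentrations, triplicates on one day.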

[2] = Inhibition of peptidylglutamyl peptide hydrolyzing site of human 20S proteasome
Procedure, shortened: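 Peptidylglutamyl-peptide hydrolysing activity of SDS-activated 20S proteasome (1.3 µg; 25 mM Hepes pH 7.5, 0.5 mM EDTA, 0.033% SDS, 10 min preincubation at room temperature). Substrate was 75 µM Z-LLE-βNA with compound in DMSO. Fluorescence followed 20 min at 30 °C as RFU/min. IC50 from eight concentrations, triplicates on one day.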

[3] = Inhibition of chymotrypsin-like site of human 20S proteasome; procedure, shortened: as §1
[4] = test system: A549; assay: Inhibition of TNF-alpha-induced NF-kappaB transcriptional activation in human A549 cells by SEAP reporter gene assay; format: functional, cell-based
Procedure, shortened: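 A549 cells stably transfected with a pNF-κB-SEAP reporter, seeded at 2 × 10^4/well and attached overnight. Preincubated 5 h with compound at 100, 30, 10, 3, 1, 0.3, 0.1 and 0 µM, then stimulated with 10 ng/ml TNF-α for 22 h. Supernatant SEAP read by chemiluminescence; viability checked in parallel with CellTiter-Blue.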

[5] = test system: PBMC; assay: Antiproliferative activity against human peripheral blood mononuclear cells after 48 hrs by ELISA; format: cell-based
Procedure, shortened: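 Human PBMC isolated by density gradient, 100,000–200,000 cells/well in RPMI 1640 with 10% heat-inactivated FBS. Stimulated with 20 µg/ml PHA-L and exposed to compound at 0.4–50 µM for 48 h at 37 °C, 5% CO2. BrdU (10 µM) added for a further 4 h. Cells fixed and DNA denatured; incorporated BrdU detected with anti-BrdU-POD.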

Q: What does the source list for NC(=O)N/N=C/[C@H](Cc1c[nH]c2ccccc12)NC(=O)[C@H](Cc1c[nH]c2ccccc12)NC(=O)[C@H](Cc1c[nH]c2ccccc12)NC(=O)OCc1ccccc1?
A: IC50 [1]: 100 nM; IC50 [2]: 3700 nM; IC50 [3]: 100 nM; EC50 [4]: 1800 nM; IC50 [5]: 1400 nM

Q: With O=C1CN(/N=C/[C@H](Cc2ccccc2)NC(=O)[C@H](Cc2c[nH]c3ccccc23)NC(=O)[C@H](Cc2c[nH]c3ccccc23)NC(=O)CCCCC2SCC3NC(=O)NC32)C(=O)N1 (stereo partly drawn) as the molecule, how does the IC50 [1] read?
A: 100 nM

Q: What about the Activity [4] of the same molecule?
A: inactive

Q: What about the IC50 [5] of the same molecule?
A: 29000 nM

Q: For O=C1CN(/N=C/[C@H](Cc2ccccc2)NC(=O)[C@H](Cc2c[nH]c3ccccc23)NC(=O)[C@H](Cc2c[nH]c3ccccc23)NC(=O)CCc2ccc(O)cc2)C(=O)N1, which IC50 [1] is on record?
A: 100 nM

Q: And the EC50 [4]?
A: 8700 nM

Q: Which IC50 [1] does the source give for O=C1CN(/N=C/[C@@H](Cc2ccccc2)NC(=O)[C@H](Cc2c[nH]c3ccccc23)NC(=O)[C@H](Cc2c[nH]c3ccccc23)NC(=O)OCc2ccccc2)C(=O)N1 here?
A: 400 nM

Q: And the EC50 [4]?
A: 800 nM

Q: Which IC50 [1] does the source give for NC(=O)N/N=C/[C@H](Cc1ccccc1)NC(=O)[C@H](Cc1c[nH]c2ccccc12)NC(=O)[C@H](Cc1c[nH]c2ccccc12)NC(=O)OCc1ccccc1 here?
A: 200 nM

Q: What about the EC50 [4] of the same molecule?
A: 5800 nM

Q: What does the source list for O=C1CN(/N=C/[C@H](Cc2ccccc2)NC(=O)[C@H](Cc2c[nH]c3ccccc23)NC(=O)[C@H](Cc2c[nH]c3ccccc23)NC(=O)OCc2ccncc2)C(=O)N1?
A: IC50 [1]: 1600 nM; EC50 [4]: 4900 nM

Q: What does the source list for O=C1CN(/N=C/[C@H](Cc2ccccc2)NC(=O)[C@H](Cc2c[nH]c3ccccc23)NC(=O)[C@H](Cc2c[nH]c3ccccc23)NC(=O)OCc2ccccc2)C(=O)N1?
A: IC50 [1]: 200 nM; IC50 [2]: 1200 nM; IC50 [3]: 200 nM; EC50 [4]: 400 nM; IC50 [5]: 700 nM

Q: Which IC50 [1] does the source give for O=C1CN(/N=C/[C@H](Cc2c[nH]c3ccccc23)NC(=O)[C@H](Cc2c[nH]c3ccccc23)NC(=O)[C@H](Cc2c[nH]c3ccccc23)NC(=O)OCc2ccccc2)C(=O)N1 here?
A: 1100 nM

Q: What about the EC50 [4] of the same molecule?
A: 3000 nM

Source: ChEMBL document CHEMBL1149859, “Proteasome inhibition by peptide-semicarbazones” (Bioorg Med Chem, 2008)
